The target of test [1] is Melanocortin receptor 3 (Mus musculus, UniProt P33033). The test is described as follows: Effective concentration for mouse Melanocortin-3 receptor. A digest of the protocol:
(§1)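 HEK-293 cells stably expressing the mouse receptor (G418 selection), transiently transfected with a CRE/β-galactosidase reporter. Forskolin (10^-4 M) served as the control. After lysis, ONPG was added at 37° and OD405 was read. Signals were normalized to protein content and forskolin; EC50 came from a nonlinear least-squares fit, duplicate or more independent experiments in quadruplicate.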

Test [2] deals with Melanocyte-stimulating hormone receptor (Mus musculus, UniProt Q01727). The test is described as follows: Effective concentration for mouse Melanocortin-1 receptor.
Sequence of Melanocyte-stimulating hormone receptor (Q01727 whole entry): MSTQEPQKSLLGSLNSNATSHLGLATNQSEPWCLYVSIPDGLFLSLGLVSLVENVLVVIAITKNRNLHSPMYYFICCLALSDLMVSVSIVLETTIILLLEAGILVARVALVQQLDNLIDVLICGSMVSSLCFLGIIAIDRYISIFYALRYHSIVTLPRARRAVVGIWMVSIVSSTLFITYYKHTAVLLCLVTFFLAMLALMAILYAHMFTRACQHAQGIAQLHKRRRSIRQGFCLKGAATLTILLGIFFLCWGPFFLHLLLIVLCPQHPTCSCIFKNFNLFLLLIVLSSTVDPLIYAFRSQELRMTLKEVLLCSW
Test [3] addresses Melanocortin receptor 4 (Mus musculus, UniProt P56450). The test is described as follows: Effective concentration for mouse Melanocortin-4 receptor. A digest of the protocol:
as §1

For test [4], the target named is Melanocortin receptor 5 (Mus musculus, UniProt P41149). The test is described as follows: Effective concentration for mouse Melanocortin-5 receptor.
Sequence of Melanocortin receptor 5 (P41149 whole entry): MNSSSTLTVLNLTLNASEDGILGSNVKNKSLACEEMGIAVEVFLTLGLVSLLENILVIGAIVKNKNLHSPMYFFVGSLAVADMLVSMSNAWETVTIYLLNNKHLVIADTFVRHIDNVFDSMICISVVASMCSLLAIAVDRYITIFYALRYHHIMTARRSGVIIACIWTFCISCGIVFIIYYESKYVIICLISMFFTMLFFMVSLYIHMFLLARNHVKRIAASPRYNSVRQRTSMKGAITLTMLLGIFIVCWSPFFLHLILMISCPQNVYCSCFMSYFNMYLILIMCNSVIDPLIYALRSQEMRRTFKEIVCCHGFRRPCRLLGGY
For test [5], the species on record is Mus musculus. The test is described as follows: Relative effective concentration for Melanocortin-3 and Melanocortin-4 receptors.
The target in test [6] is Melanocortin receptor 3 (Mus musculus) (UniProt P33033). The test is described as follows: Relative percent of stimulatory activity for mouse Melanocortin-3 receptor at 100 uM. A digest of the protocol: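 HEK-293 cells stably expressing mouse melanocortin receptors (G418-selected) were transiently transfected with a CRE/β-galactosidase reporter. 48 h after transfection, cells were stimulated for 6 h with peptide (10^-4 to 10^-12 M) or forskolin (10^-4 M) in DMEM with 0.1 mg/mL BSA and 0.1 mM IBMX. Lysates were incubated with ONPG at 37° and read at OD405. Signals were normalized to relative protein (OD595) and to forskolin response. EC50 came from nonlinear least-squares fits of duplicate experiments in quadruplet or more.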
Sequence of Melanocortin receptor 3 (Mus musculus) (P33033 whole entry): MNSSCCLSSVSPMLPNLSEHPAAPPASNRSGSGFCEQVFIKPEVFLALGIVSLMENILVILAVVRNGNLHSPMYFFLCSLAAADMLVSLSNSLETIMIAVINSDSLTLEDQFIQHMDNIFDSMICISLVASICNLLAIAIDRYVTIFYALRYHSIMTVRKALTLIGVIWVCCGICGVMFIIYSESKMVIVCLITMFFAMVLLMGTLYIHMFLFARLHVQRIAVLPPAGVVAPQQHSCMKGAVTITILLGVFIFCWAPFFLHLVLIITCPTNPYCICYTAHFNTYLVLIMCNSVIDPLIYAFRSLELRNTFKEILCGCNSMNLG

Structures are written as SMILES. Where a SMILES comes first, the peptide text is derived from it. Bridges are numbered along the chain shown (N, C = ends). A value given as a limit tells only on which side of the number the result lay.

Experimental findings from ChEMBL document CHEMBL1143614, “Structure-activity relationships of the unique and potent agouti-related protein (AGRP)-melanocortin chimeric Tyr-c[beta-Asp-His-DPhe-Arg-Trp-Asn-Ala-Phe-Dpr]-Tyr-NH2 peptide template” (J Med Chem, 2005) are described below.

Sequence of Melanocortin receptor 3 (P33033 whole entry): as above
Sequence of Melanocortin receptor 4 (P56450 whole entry): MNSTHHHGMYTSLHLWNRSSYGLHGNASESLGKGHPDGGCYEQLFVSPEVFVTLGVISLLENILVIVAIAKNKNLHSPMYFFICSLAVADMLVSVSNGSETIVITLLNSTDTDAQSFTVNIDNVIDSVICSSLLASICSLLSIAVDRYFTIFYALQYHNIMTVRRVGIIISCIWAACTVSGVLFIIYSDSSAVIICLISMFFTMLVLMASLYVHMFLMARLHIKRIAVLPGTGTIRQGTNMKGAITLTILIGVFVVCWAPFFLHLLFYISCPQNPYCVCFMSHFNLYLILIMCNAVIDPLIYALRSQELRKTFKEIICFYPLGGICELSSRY

In general, EC50 refers to the midpoint of the concentration-response curve. Read a low EC50 as a more potent agent. For the compound `C[C@@H]1NC(=O)[C@H](CC(N)=O)NC(=O)[C@H](Cc2c[nH]c3ccccc23)NC(=O)[C@H](CCCCN)NC(=O)[C@@H](Cc2ccccc2)NC(=O)[C@H](Cc2c[nH]cn2)NC(=O)[C@@H](NC(=O)[C@@H](N)Cc2ccc(O)cc2)CC(=O)N([C@@H](Cc2ccc(O)cc2)C(N)=O)[C@@](C)(C(=O)O)NC(=O)[C@H](Cc2ccccc2)NC1=O`, the EC50 in test [1] came out at 30800 nM.

As to `C[C@@H]1NC(=O)[C@H](CC(N)=O)NC(=O)[C@H](Cc2c[nH]c3ccccc23)NC(=O)[C@H](CCCN=C(N)N)NC(=O)[C@@H](Cc2ccccc2)NC(=O)C2(CCc3ccccc3C2)NC(=O)[C@@H](NC(=O)[C@@H](N)Cc2ccc(O)cc2)CC(=O)NC[C@@H](C(=O)N[C@@H](Cc2ccc(O)cc2)C(N)=O)NC(=O)[C@H](Cc2ccccc2)NC1=O` (mixture of isomers), the concentration giving a half-maximal response (EC50) in test [2] was found to be 690 nM; in test [3], 115 nM; in test [4], 440 nM.

As to `C[C@@H]1NC(=O)[C@H](CC(N)=O)NC(=O)[C@H](Cc2ccc(-c3ccccc3)cc2)NC(=O)[C@H](CCCN=C(N)N)NC(=O)[C@@H](Cc2ccccc2)NC(=O)[C@H](Cc2c[nH]cn2)NC(=O)[C@@H](NC(=O)[C@@H](N)Cc2ccc(O)cc2)CC(=O)N([C@@H](Cc2ccc(O)cc2)C(N)=O)[C@@](C)(C(=O)O)NC(=O)[C@H](Cc2ccccc2)NC1=O`, the EC50 in test [1] amounted to 450 nM. For the same compound, the Selectivity ratio in test [5] worked out at 11. Regarding `C[C@@H]1NC(=O)[C@H](CC(N)=O)NC(=O)[C@H](Cc2ccc3ccccc3c2)NC(=O)[C@H](CCCN=C(N)N)NC(=O)[C@@H](Cc2ccccc2)NC(=O)[C@H](Cc2c[nH]cn2)NC(=O)[C@@H](NC(=O)[C@@H](N)Cc2ccc(O)cc2)CC(=O)N([C@@H](Cc2ccc(O)cc2)C(N)=O)[C@@](C)(C(=O)O)NC(=O)[C@H](Cc2ccccc2)NC1=O`, the EC50 in test [1] amounted to 5.56 nM. Further, the Selectivity ratio in test [5] stood at 21. Compound `C[C@@H]1NC(=O)[C@H](CC(N)=O)NC(=O)[C@H](Cc2c[nH]c3ccccc23)NC(=O)[C@@H]2CCCN2C(=O)[C@@H](Cc2ccccc2)NC(=O)[C@H](Cc2c[nH]cn2)NC(=O)[C@@H](NC(=O)[C@@H](N)Cc2ccc(O)cc2)CC(=O)N([C@@H](Cc2ccc(O)cc2)C(N)=O)[C@@](C)(C(=O)O)NC(=O)[C@H](Cc2ccccc2)NC1=O` registered an EC50 in test [1] of 17300 nM. In other words, the double-digit micromolar range. The same measure, in the same setting: the same measure for `C[C@@H]1NC(=O)[C@H](CC(N)=O)NC(=O)[C@H](Cc2c[nH]c3ccccc23)NC(=O)[C@H](CCCN=C(N)N)NC(=O)[C@@H](Cc2ccccc2)NC(=O)[C@H](Cc2c[nH]cn2)NC(=O)[C@@H](NC(=O)[C@@H](N)Cc2ccc(O)cc2)CC(=O)N([C@@H](Cc2ccc(O)cc2)C(N)=O)[C@@](C)(C(=O)O)NC(=O)[C@H](Cc2ccccc2)NC1=O`: 0.97 nM. With `C[C@@H]1NC(=O)[C@H](CC(N)=O)NC(=O)[C@H](Cc2c[nH]c3ccccc23)NC(=O)[C@H](C)NC(=O)[C@@H](Cc2ccccc2)NC(=O)[C@H](Cc2c[nH]cn2)NC(=O)[C@@H](NC(=O)[C@@H](N)Cc2ccc(O)cc2)CC(=O)N([C@@H](Cc2ccc(O)cc2)C(N)=O)[C@@](C)(C(=O)O)NC(=O)[C@H](Cc2ccccc2)NC1=O`, in test [1], the concentration giving a half-maximal response (EC50) was found to be 23800 nM. Further, in test [5], the Selectivity ratio turned out to be 730. Consider `C[C@@H]1NC(=O)[C@H](CC(N)=O)NC(=O)[C@H](C)NC(=O)[C@H](CCCN=C(N)N)NC(=O)[C@@H](Cc2ccccc2)NC(=O)[C@H](Cc2c[nH]cn2)NC(=O)[C@@H](NC(=O)[C@@H](N)Cc2ccc(O)cc2)CC(=O)N([C@@H](Cc2ccc(O)cc2)C(N)=O)[C@@](C)(C(=O)O)NC(=O)[C@H](Cc2ccccc2)NC1=O`, for which, in test [1], the half-maximal effective concentration (EC50) worked out at 13500 nM. In test [5], the Selectivity ratio was 19. In test [6], `C[C@@H]1NC(=O)[C@H](CC(N)=O)NC(=O)[C@H](Cc2c[nH]c3ccccc23)NC(=O)[C@H](CCCN=C(N)N)NC(=O)[C@H](C)NC(=O)[C@H](Cc2c[nH]cn2)NC(=O)[C@@H](NC(=O)[C@@H](N)Cc2ccc(O)cc2)CC(=O)N([C@@H](Cc2ccc(O)cc2)C(N)=O)[C@@](C)(C(=O)O)NC(=O)[C@H](Cc2ccccc2)NC1=O` yielded an SA of 60%.

Compound `C[C@@H]1NC(=O)[C@H](CC(N)=O)NC(=O)[C@H](Cc2c[nH]c3ccccc23)NC(=O)[C@H](CCCN=C(N)N)NC(=O)[C@@H](Cc2ccccc2)NC(=O)[C@H](C)NC(=O)[C@@H](NC(=O)[C@@H](N)Cc2ccc(O)cc2)CC(=O)N([C@@H](Cc2ccc(O)cc2)C(N)=O)[C@@](C)(C(=O)O)NC(=O)[C@H](Cc2ccccc2)NC1=O` registered a 50% effective concentration (EC50) in test [1] of 29 nM. Further, the Selectivity ratio in test [5] came out at 80.

With `C[C@@H]1NC(=O)[C@H](CC(N)=O)NC(=O)[C@@H]2Cc3ccccc3CN2C(=O)[C@H](CCCN=C(N)N)NC(=O)[C@@H](Cc2ccccc2)NC(=O)[C@H](Cc2c[nH]cn2)NC(=O)[C@@H](NC(=O)[C@@H](N)Cc2ccc(O)cc2)CC(=O)N([C@@H](Cc2ccc(O)cc2)C(N)=O)[C@@](C)(C(=O)O)NC(=O)[C@H](Cc2ccccc2)NC1=O`, it took 3400 nM to reach a half-maximal effect in test [1] (EC50). The Selectivity ratio in test [5] worked out at 13. On the same counts, the results for `C[C@@H]1NC(=O)[C@H](CC(N)=O)NC(=O)[C@H](Cc2c[nH]c3ccccc23)NC(=O)[C@H](CCCN=C(N)N)NC(=O)[C@@H](Cc2ccccc2)NC(=O)[C@H](Cc2c[nH]cn2)NC(=O)[C@@H](NC(=O)[C@@H](N)Cc2ccc(O)cc2)CC(=O)N([C@@H](Cc2ccc(O)cc2)C(N)=O)[C@@](C)(C(=O)O)NC(=O)[C@@H](Cc2ccccc2)NC1=O` are 14 nM and 21. In the case of `C[C@@H]1NC(=O)[C@H](CC(N)=O)NC(=O)[C@@H]2CCCN2C(=O)[C@H](CCCNC(=N)N)NC(=O)[C@@H](Cc2ccccc2)NC(=O)[C@H](Cc2c[nH]cn2)NC(=O)[C@@H](NC(=O)[C@@H](N)Cc2ccc(O)cc2)CC(=O)NC[C@@H](C(=O)N[C@@H](Cc2ccc(O)cc2)C(N)=O)NC(=O)[C@H](Cc2ccccc2)NC1=O`, the half-maximal effective concentration (EC50) in test [2] was determined as 1000 nM; in test [3], 7200 nM; in test [4] it was 700 nM. Consider `C[C@@H]1NC(=O)[C@H](CC(N)=O)NC(=O)[C@H](Cc2ccccc2)NC(=O)[C@H](Cc2ccccc2)NC(=O)[C@H](CCCNC(=N)N)NC(=O)[C@@H](NC(=O)[C@@H](N)Cc2ccc(O)cc2)CSSC[C@@H](C(=O)N[C@@H](Cc2ccc(O)cc2)C(N)=O)NC(=O)[C@H](Cc2ccccc2)NC1=O` (H-YCRFFNAFCY-NH2; disulfide 2-9), for which the concentration for a half-maximal effect (EC50) in test [1] and in test [4] was greater than 100000 nM each time. Turning to `C[C@@H]1NC(=O)[C@H](CC(N)=O)NC(=O)[C@@H]2CCCN2C(=O)[C@H](CCCN=C(N)N)NC(=O)[C@@H](Cc2ccccc2)NC(=O)[C@H](Cc2c[nH]cn2)NC(=O)[C@@H](NC(=O)[C@@H](N)Cc2ccc(O)cc2)CC(=O)N([C@@H](Cc2ccc(O)cc2)C(N)=O)[C@@](C)(C(=O)O)NC(=O)[C@H](Cc2ccccc2)NC1=O`, the EC50 in test [1] is 39200 nM. `C[C@@H]1NC(=O)[C@H](CC(N)=O)NC(=O)[C@H](Cc2c[nH]c3ccccc23)NC(=O)[C@H](CCCN=C(N)N)NC(=O)[C@@H]2CCCN2C(=O)[C@H](Cc2c[nH]cn2)NC(=O)[C@@H](NC(=O)[C@@H](N)Cc2ccc(O)cc2)CC(=O)N([C@@H](Cc2ccc(O)cc2)C(N)=O)[C@@](C)(C(=O)O)NC(=O)[C@H](Cc2ccccc2)NC1=O`: the EC50 in test [1] is 13200 nM. This EC50 lies about 3-fold lower than the previous one.

In test [1], `C[C@@H]1NC(=O)[C@H](CC(N)=O)NC(=O)[C@H](Cc2c[nH]c3ccccc23)NC(=O)[C@H](CCCN=C(N)N)NC(=O)[C@@H](Cc2cccc3ccccc23)NC(=O)[C@H](Cc2c[nH]cn2)NC(=O)[C@@H](NC(=O)[C@@H](N)Cc2ccc(O)cc2)CC(=O)N([C@@H](Cc2ccc(O)cc2)C(N)=O)[C@@](C)(C(=O)O)NC(=O)[C@H](Cc2ccccc2)NC1=O` showed an EC50 of 320 nM. Moreover, the Selectivity ratio in test [5] amounted to 560. `C[C@@H]1NC(=O)[C@H](CC(N)=O)NC(=O)[C@H](Cc2c[nH]c3ccccc23)NC(=O)[C@H](CCCCN)NC(=O)[C@@H](Cc2ccccc2)NC(=O)[C@H](Cc2c[nH]cn2)NC(=O)[C@@H](NC(=O)[C@@H](N)Cc2ccc(O)cc2)CC(=O)NC[C@@H](C(=O)N[C@@H](Cc2ccc(O)cc2)C(N)=O)NC(=O)[C@H](Cc2ccccc2)NC1=O`: the EC50 is 680 nM in test [2], 8600 nM in test [3] and 800 nM in test [4]. On the same counts, the results for `C[C@@H]1NC(=O)[C@H](CC(N)=O)NC(=O)[C@H](C)NC(=O)[C@H](CCCNC(=N)N)NC(=O)[C@@H](Cc2ccccc2)NC(=O)[C@H](Cc2c[nH]cn2)NC(=O)[C@@H](NC(=O)[C@@H](N)Cc2ccc(O)cc2)CC(=O)NC[C@@H](C(=O)N[C@@H](Cc2ccc(O)cc2)C(N)=O)NC(=O)[C@H](Cc2ccccc2)NC1=O` are 350 nM, 710 nM and 50.1 nM. As for `C[C@@H]1NC(=O)[C@H](CC(N)=O)NC(=O)[C@H](Cc2c[nH]c3ccccc23)NC(=O)[C@H](CCCN=C(N)N)NC(=O)[C@@H](Cc2ccc(-c3ccccc3)cc2)NC(=O)[C@H](Cc2c[nH]cn2)NC(=O)[C@@H](NC(=O)[C@@H](N)Cc2ccc(O)cc2)CC(=O)N([C@@H](Cc2ccc(O)cc2)C(N)=O)[C@@](C)(C(=O)O)NC(=O)[C@H](Cc2ccccc2)NC1=O`, the response in test [1] was half-maximal at 33 nM (EC50). The Selectivity ratio in test [5] was 58.

On to `C[C@@H]1NC(=O)[C@H](CC(N)=O)NC(=O)[C@@H](Cc2ccc3ccccc3c2)NC(=O)[C@H](CCCN=C(N)N)NC(=O)[C@@H](Cc2ccccc2)NC(=O)[C@H](Cc2c[nH]cn2)NC(=O)[C@@H](NC(=O)[C@@H](N)Cc2ccc(O)cc2)CC(=O)N([C@@H](Cc2ccc(O)cc2)C(N)=O)[C@@](C)(C(=O)O)NC(=O)[C@H](Cc2ccccc2)NC1=O`, for which the half-maximal effective concentration (EC50) in test [1] is 6.5 nM. For the same compound, the Selectivity ratio in test [5] was 10.
